Each block holds one compound with its values, some of them ahead of it.
Legend:
L1210 = experiment: Concentration required for 50% inhibition of L1210 murine leukemia cell growth in MTT assay; format: functional, cell-based; details: Mus musculus
P388 = experiment: Concentration required for 50% inhibition of P388 murine leukemia cell growth in MTT assay; format: functional, cell-based; details: Mus musculus
K562 [1] = experiment: Concentration required for 50% inhibition of K562 human chronic myelogenous leukemia cell growth in MTT assay; format: functional, cell-based
In short: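 K562 cells grown at 37 °C with compound for 5 days; growth read by MTT assay; IC50 taken as concentration giving 50% decrease in cell growth.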

Tubulin [2] = target: T1, Tubulin (Sus scrofa, UniProt P02554+P02550); experiment: Effect on tubulin binding and the concentration required to cause 50% decrease in tubulin assembly at 350 nm.; format: protein assay
In short: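 Tubulin assembly followed by increase in turbidity at 350 nm; IC50 is the concentration causing 50% decrease in assembly.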

Tubulin [3] = target: T1, Tubulin; experiment: Concentration required to cause 50% decrease in the binding of [3H]colchicine from purified porcine tubulin.; format: protein assay
K562 [4] = experiment: Effect upon G2 M phase of cell cycle relative to untreated control; format: functional, Homo sapiens; design: unit not given here
K562 [5] = experiment: Effect upon S phase of cell cycle relative to untreated control; format: functional, Homo sapiens; design: unit not given here
K562 [6] = experiment: Effect upon G0-G1 phase of cell cycle relative to untreated control; format: functional, Homo sapiens; design: unit not given here

Compound: COc1ccc(-c2cc(OC)c(OC)c(OC)c2)cc1O
- IC50 (L1210): > 50000 nM

Compound: COc1ccc(CCc2cc(OC)c(OC)c(OC)c2)cc1O
- IC50 (P388): 110 nM

Compound: COc1ccc(Nc2cc(OC)c(OC)c(OC)c2)cc1
- IC50 (K562 [1]): 3000 nM

Compound: COc1ccc(Oc2ccc(C)c(C)c2)cc1
- IC50 (K562 [1]): 24000 nM

Compound: COc1ccc(OCc2cc(OC)c(OC)c(OC)c2)cc1O
- IC50 (Tubulin [2]): 22500 nM
- IC50 (Tubulin [3]): 226000 nM
- IC50 (K562 [1]): 120 nM
- Activity (K562 [4]): 78.3
- Activity (K562 [5]): 17.9
- Activity (K562 [6]): 3.8

Compound: COc1ccc(OCc2cc(OC)c(OC)c(OC)c2)cc1C=O
- IC50 (Tubulin [2]): 600 nM
- IC50 (Tubulin [3]): 4000 nM
- IC50 (K562 [1]): 170 nM
- Activity (K562 [4]): 57.8
- Activity (K562 [5]): 33.1
- Activity (K562 [6]): 9.1

Compound: COc1ccc(COc2cc(OC)c(OC)c(OC)c2)cc1OCC=O
- IC50 (K562 [1]): 2500 nM

Compound: COc1ccc(OCc2cc(OC)c(OC)c(OC)c2)cc1CO
- IC50 (K562 [1]): 60000 nM

Compound: COc1ccc(Oc2cc(OC)c(OC)c(OC)c2)cc1
- IC50 (K562 [1]): 380 nM

Compound: COc1ccc(/C=C\c2cc(OC)c(OC)c(OC)c2)cc1O [COMBRETASTATIN A4]
- IC50 (P388): 160 nM

Compound: COc1ccc(/C=C/c2cc(OC)c(OC)c(OC)c2)cc1O [E-COMBRETASTATIN A-4]
- IC50 (P388): 2.6 nM

Further lines, with some results ahead:

- IC50 (P388): 33000 nM
Compound: COc1ccc(C(O)Cc2cc(OC)c(OC)c(OC)c2)cc1O (centres undefined)

- IC50 (Tubulin [2]): > 100000 nM
- IC50 (Tubulin [3]): 298000 nM
- IC50 (K562 [1]): 2600 nM
Compound: COc1ccc(Nc2cc(OC)c(OC)c(OC)c2)cc1O
- Activity (K562 [4]): 87.2
- Activity (K562 [5]): 9.4
- Activity (K562 [6]): 3.4

- IC50 (K562 [1]): 51000 nM
Compound: COc1ccc(Oc2cc(OC)c(OC)c(OC)c2)cc1OCc1ccccc1

- IC50 (K562 [1]): 30000 nM
Compound: C=CCOc1cc(COc2cc(OC)c(OC)c(OC)c2)ccc1OC

- IC50 (P388): 33 nM
Compound: COc1ccc(CC(O)c2cc(OC)c(OC)c(OC)c2)cc1O (centres undefined)

- IC50 (P388): 19000 nM
Compound: COc1ccc([C@@H](O)[C@H](O)c2cc(OC)c(OC)c(OC)c2)cc1O

- IC50 (Tubulin [2]): 6600 nM
- IC50 (Tubulin [3]): 36000 nM
- IC50 (K562 [1]): 20 nM
Compound: COc1ccc(COc2cc(OC)c(OC)c(OC)c2)cc1O
- Activity (K562 [4]): 82.5
- Activity (K562 [5]): 14
- Activity (K562 [6]): 3.5

- IC50 (Tubulin [2]): 16300 nM
- IC50 (Tubulin [3]): 36000 nM
- IC50 (K562 [1]): 50 nM
Compound: COc1ccc(Oc2cc(OC)c(OC)c(OC)c2)cc1O
- Activity (K562 [4]): 73.4
- Activity (K562 [5]): 22.3
- Activity (K562 [6]): 4.3

- IC50 (K562 [1]): 90000 nM
Compound: COc1ccc(COc2cc(OC)c(OC)c(OC)c2)cc1OCC(O)CO (centres undefined)

- IC50 (K562 [1]): 21000 nM
Compound: COc1ccc(C#Cc2cc(OC)c(OC)c(OC)c2)cc1O

- IC50 (P388): 2000 nM
Compound: COc1ccc([C@H](O)[C@@H](O)c2cc(OC)c(OC)c(OC)c2)cc1O

- IC50 (K562 [1]): 15000 nM
Compound: COc1ccc(Nc2cc(OC)c(OC)c(OC)c2)cc1OCc1ccccc1

- IC50 (P388): 10 nM
Compound: COc1ccc(C(=O)c2cc(OC)c(OC)c(OC)c2)cc1O [PHENSTATIN]

Reference: ChEMBL document CHEMBL1134049, “Antimitotic and cell growth inhibitory properties of combretastatin A-4-like ethers” (Bioorg Med Chem Lett, 2001)
